High-throughput results from PubChem.
DNMT1 block – DNMT1 (human) enzyme inhibition. inhibition (reported as % activation of signal), % at 10 µM. actives 0.83% (n = 360,000). DNMT1 molecular beacon, Hinp1I cleavage, fluorescence; in the data active means inhibition above about 50%
Target sequence (P26358 504-1616 limits assumed): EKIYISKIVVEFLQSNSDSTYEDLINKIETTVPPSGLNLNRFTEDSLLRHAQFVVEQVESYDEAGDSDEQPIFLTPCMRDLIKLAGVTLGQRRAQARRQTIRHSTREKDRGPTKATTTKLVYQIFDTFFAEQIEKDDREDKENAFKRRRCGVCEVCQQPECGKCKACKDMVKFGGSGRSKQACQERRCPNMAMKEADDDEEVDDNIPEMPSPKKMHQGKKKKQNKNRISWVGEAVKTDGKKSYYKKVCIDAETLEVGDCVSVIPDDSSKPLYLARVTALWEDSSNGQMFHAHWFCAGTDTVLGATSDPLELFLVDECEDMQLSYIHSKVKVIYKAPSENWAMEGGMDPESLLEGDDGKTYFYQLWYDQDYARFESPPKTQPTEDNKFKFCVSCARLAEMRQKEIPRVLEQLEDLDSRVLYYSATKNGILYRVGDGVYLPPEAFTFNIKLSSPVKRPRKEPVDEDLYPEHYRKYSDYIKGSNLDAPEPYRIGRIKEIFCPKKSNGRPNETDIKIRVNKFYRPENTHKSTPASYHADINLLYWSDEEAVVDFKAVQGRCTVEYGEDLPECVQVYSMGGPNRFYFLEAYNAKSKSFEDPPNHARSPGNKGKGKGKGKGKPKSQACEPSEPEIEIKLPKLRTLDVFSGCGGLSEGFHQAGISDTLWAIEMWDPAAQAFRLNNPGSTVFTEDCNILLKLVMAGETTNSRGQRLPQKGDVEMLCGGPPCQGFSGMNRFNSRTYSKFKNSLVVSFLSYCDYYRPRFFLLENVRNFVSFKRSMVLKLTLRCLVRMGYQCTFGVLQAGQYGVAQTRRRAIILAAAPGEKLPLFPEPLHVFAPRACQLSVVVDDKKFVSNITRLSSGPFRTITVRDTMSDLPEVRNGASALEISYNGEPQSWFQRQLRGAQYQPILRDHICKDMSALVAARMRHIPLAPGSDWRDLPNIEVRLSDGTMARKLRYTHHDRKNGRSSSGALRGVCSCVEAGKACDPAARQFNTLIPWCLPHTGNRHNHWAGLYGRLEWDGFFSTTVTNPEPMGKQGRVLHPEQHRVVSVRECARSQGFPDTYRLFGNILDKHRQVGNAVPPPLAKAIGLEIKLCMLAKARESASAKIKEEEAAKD
STEP block – STEP (human) phosphatase inhibition; inhibition, % at 20 µM; AID 588621; P54829; recombinant STEP, OMFP fluorogenic substrate, fluorescence; actives 0.25% (n = 360,000);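 active means inhibition at 20 µM, scaled per plate between control wells, above about 37%, limit read from the data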;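 further: 0% = DMSO with enzyme and substrate and 100% = substrate only without enzyme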
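Material: STEP (striatal-enriched tyrosine phosphatase) enzyme, cell-free | Medium: 50 mM Bis-Tris pH 6.0 with 2.5 mM DTT and 0.005% Tween 20 | Read-out: Percent inhibition scaled to no-enzyme and uninhibited-enzyme controls, plate-pattern corrected | Signal: Fluorescence read at 480 nm ex / 540 nm em | Times: 20 min reaction, room temperature, in the dark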
SUMO1-SIM PPI – modulators of human SUMO1-mediated protein-protein interactions; SUMO1 binding to a labelled peptide, TR-FRET, 1 h; inhibition, % at 20 µM; actives 0.33% (n = 360,000); AID 602429; in the data active means inhibition above about 37%
Scp1 inh – Scp-1 (human) phosphatase inhibition | Q9GZU7 | Recombinant Scp1, phosphopeptide, malachite green phosphate absorbance | inhibition, % at 20 µM | actives 0.88% (n = 340,000);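 active means inhibition above about 50% at 20 µM, limit read from the data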;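 further: plate controls were DMSO wells with enzyme for no effect and wells lacking enzyme for full effect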
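System: SCP-1 catalytic domain; Reagent: Phospho 17-mer peptide substrate; Doses: one concentration, 20 µM, with 1.0% DMSO; Incubation: 45 min room-temperature reaction, 5 min colour, 30 min stabiliser; Signal: Phosphate-binding colour reagent, absorbance read at 630 nm.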
LMPTP block – blocks human LMPTP phosphatase; actives 0.22% (n = 360,000); P24666; AID 651560; recombinant LMPTP-A, OMFP fluorogenic substrate, fluorescence intensity; inhibition, % at 20 µM;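 active means compounds that cut the enzyme signal by at least half of the control window in the single-dose screen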;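 further: plate controls were DMSO wells with enzyme plus substrate for no effect and substrate without enzyme for full effect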
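Test system – LMPTP-A enzyme · Amount – LMPTP-A at 0.625 nM final in the reaction · Buffer or medium – Bis-Tris pH 6.0, DTT, detergent · Reagent – OMFP 400 µM · Doses – single 20 µM dose · Schedule – reaction 50 min, room temperature, dark · Detection – fluorescence intensity of OMFP turnover product · Evaluation – percent inhibition versus substrate-only and uninhibited controls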
Scp-1 conf – Scp-1 (human) inhibition, single-dose confirmed; recombinant SCP-1 catalytic domain, phosphate release, malachite green absorbance; inhibition, % at 20 µM; shares compounds with Scp1 inh; actives 61% (n = 2,500);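 further: plate controls were DMSO with enzyme for no effect and buffer wells lacking enzyme for full effect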
MG interference – interferes with malachite green readout, flagging false Scp-1 hits; Colorimetric interference counterscreen, malachite green absorbance 630 nm; shares compounds with Scp1 inh; 2,500 tested, under 10 active; apparent inhibition (interference), % at 20 µM;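 further: compounds added after enzyme reaction finished so only phosphate colour detection is probed; plate controls were DMSO wells with completed Scp-1 reaction for no effect and substrate wells lacking enzyme for full effect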
Scp1 DSF – binds human Scp-1, shifting its melting temperature | actives 25% (n = 1,500) | shares compounds with Scp1 inh | thermal shift relative to vanadate control, % at 40 µM | Recombinant SCP1, Sypro Orange thermal shift Tm | AID 540329;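 active means substances whose mean melting-temperature shift, as a percentage of the reference inhibitor's shift, reaches about 5.3%, limit read from the data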;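 further: 0% = Tm of DMSO wells and 100% = Tm with sodium orthovanadate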
Beacon interf DR – shows spectral interference in the DNMT1 beacon assay | shares compounds with DNMT1 block | IC50, µM | molecular beacon fluorescence, spectral interference counter-screen | AID 602382 | 200 tested, under 10 active; call rule not given here
DNMT1 inh conf – confirmation of human DNMT1 inhibitors. AID 602385. shares compounds with DNMT1 block. actives 8% (n = 2,300). inhibition, % at 10 µM. DNMT1 molecular beacon HinP1I cleavage, fluorescence;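 active means average inhibition of at least 30% in the single-concentration confirmation test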
Beacon interf – shows spectral interference in the DNMT1 beacon assay; actives 1% (n = 2,300); activation (fluorescence interference), % at 10 µM; AID 602387; DNMT1 molecular beacon spectral interference counterscreen, fluorescence 485/520; shares compounds with DNMT1 block;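 active means activation of at least 30% at 10 µM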;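 further: DNMT1 catalytic domain with a HinP1I cleavage step and a FAM/dabcyl DNA beacon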
An asterisk follows results filed as active. Most compounds without a hit are left out; they make up all but 1.7% or so of the library.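 How the source made its calls, unless noted: active means inhibition of at least 30% at 20 µM; inactive means the rest.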

How did Cc1ccc(C)c(S(=O)(=O)Nc2ccc3oc(C)c(C(=O)O)c3c2)c1 do in these assays?
DNMT1 block: 82.6*; STEP block: 63.9*; SUMO1-SIM PPI: 50.7*; Scp1 inh: 70.5*; LMPTP block: 23.3; Scp-1 conf: 64.5*; MG interference: -13.4; Scp1 DSF: 12.4*; DNMT1 inh conf: 15.7; Beacon interf: -1.0

What do the screens show for `O=C(NN=Cc1ccccc1C(=O)O)c1cccc(S(=O)(=O)Nc2cccc(C(F)(F)F)c2)c1`?
DNMT1 block: -0.4; STEP block: -1.3; SUMO1-SIM PPI: 2.6; Scp1 inh: 4.7; LMPTP block: -2.0

How did COc1ccc2cc(C(=O)Nc3ccc(S(N)(=O)=O)cc3)sc(=O)c2c1OC do in these assays?
DNMT1 block: 1.2; STEP block: 10.5; SUMO1-SIM PPI: -28.7; Scp1 inh: 72.5*; LMPTP block: 6.3; Scp-1 conf: 38.1*; MG interference: -21.6; Scp1 DSF: -4.0

How did CCCCn1c(NC(C)=O)c(C#N)c2nc3ccccc3nc21 do in these assays?
DNMT1 block: -18.4; STEP block: 1.0; SUMO1-SIM PPI: 11.8; Scp1 inh: -1.3; LMPTP block: 0.6

Results for CN(Cc1ccccc1)C(=O)c1ncn(Cc2ccccc2)c1C(=O)N(C)Cc1ccccc1 ?
DNMT1 block: 1.5; STEP block: -2.4; SUMO1-SIM PPI: -3.9; Scp1 inh: -0.2; LMPTP block: 0.2

How did Cc1ccc(S(=O)(=O)N(CC(=O)O)Cc2ccco2)cc1 do in these assays?
DNMT1 block: 76.2*; STEP block: 5.2; SUMO1-SIM PPI: 6.0; Scp1 inh: 92.6*; LMPTP block: 9.4; Scp-1 conf: 60.7*; MG interference: -20.2; Scp1 DSF: -0.3; DNMT1 inh conf: 6.7; Beacon interf: -1.1

Results for COc1cc(NC(=O)c2noc3c2CCC3)c(OC)cc1Cl ?
DNMT1 block: 101.4*; STEP block: 10.7; SUMO1-SIM PPI: 7.0; Scp1 inh: 71.9*; LMPTP block: 4.3; Scp-1 conf: 69.7*; MG interference: -12.9; Scp1 DSF: 3.4; DNMT1 inh conf: 11.3; Beacon interf: 1.7

How did Cc1ccc(NC(=O)COc2cccc(-n3cnnn3)c2)cc1S(=O)(=O)N1CCOCC1 do in these assays?
DNMT1 block: -8.9; STEP block: -5.6; SUMO1-SIM PPI: 4.7; Scp1 inh: -7.6; LMPTP block: 0.2

What do the screens show for `CCOc1cc(/C=C(\C#N)C(=O)Nc2cccc(C(=O)O)c2)ccc1OCc1ccccc1Cl`?
DNMT1 block: 7.4; STEP block: 19.5; SUMO1-SIM PPI: 30.1; Scp1 inh: 46.2; LMPTP block: 3.4

How did O=C(CNC(=O)c1ccc([N+](=O)[O-])cc1)N/N=C\c1ccc(OC(=O)c2ccccc2)cc1 do in these assays?
DNMT1 block: 85.3*; STEP block: 1.1; SUMO1-SIM PPI: -6.5; Scp1 inh: -4.8; LMPTP block: 2.2; Beacon interf DR: >99; DNMT1 inh conf: 38.3*; Beacon interf: -0.1

Results for COc1ccc(C2CC(C)(c3ccc(OC)cc3OC)Nc3ccccc3N2)c(OC)c1 (stereo not drawn) ?
DNMT1 block: -2.2; STEP block: -1.8; SUMO1-SIM PPI: -1.0; Scp1 inh: 1.8; LMPTP block: -0.7

Results for Cc1ccc(N=Nc2ccc(O)c(/C=N\NC(=O)c3ccc(N)cc3)c2)cc1C ?
DNMT1 block: 81.2*; STEP block: 37.9; SUMO1-SIM PPI: 1.6; Scp1 inh: 94.9*; LMPTP block: 41.1; Scp-1 conf: 73.7*; MG interference: -11.2; Scp1 DSF: -1.0; DNMT1 inh conf: 1.3; Beacon interf: 0.9

How did C=CCn1c(SCC(=O)NCCCC)nc2scc(-c3ccco3)c2c1=O do in these assays?
DNMT1 block: 99.6*; STEP block: 2.7; SUMO1-SIM PPI: 10.3; Scp1 inh: 73.1*; LMPTP block: 15.6; Scp-1 conf: 68.8*; MG interference: -16.2; Scp1 DSF: -3.2; DNMT1 inh conf: 1.9; Beacon interf: 0.9

How did O=C(COC(=O)c1cccs1)NCc1ccco1 do in these assays?
DNMT1 block: 72.8*; STEP block: 3.1; SUMO1-SIM PPI: 5.4; Scp1 inh: 96.8*; LMPTP block: 3.8; Scp-1 conf: 63.9*; MG interference: -17.0; Scp1 DSF: 4.6; DNMT1 inh conf: 3.2; Beacon interf: 6.6

Results for COc1ccc(CCNC(=O)c2nnn(CC(=O)Nc3cccc(F)c3)c2N)cc1OC ?
DNMT1 block: -3.2; STEP block: 0.5; SUMO1-SIM PPI: -2.1; Scp1 inh: -4.6; LMPTP block: -0.2

Results for Cc1ccccc1N1CCN(C(=S)c2ccc(-c3ccc([N+](=O)[O-])cc3)o2)CC1 ?
DNMT1 block: -5.7; STEP block: 12.5; SUMO1-SIM PPI: -12.2; Scp1 inh: -10.8; LMPTP block: 3.4

Results for O=C1NC(=Nc2ccc(Cl)cc2)/C(=C/c2ccco2)S1 ?
DNMT1 block: 77.4*; STEP block: 60.6*; SUMO1-SIM PPI: 10.5; Scp1 inh: 93.1*; LMPTP block: 38.2; Scp-1 conf: 80.2*; MG interference: -8.2; Scp1 DSF: 7.8*; DNMT1 inh conf: 11.3; Beacon interf: 2.3

How did O=c1c2ccccc2nc2sc(Nc3ccc(F)cc3)nn12 do in these assays?
DNMT1 block: 49.6; STEP block: 36.9; SUMO1-SIM PPI: -61.3; Scp1 inh: 92.4*; LMPTP block: 3.7; Scp-1 conf: 74.3*; MG interference: -17.3; Scp1 DSF: -10.2; DNMT1 inh conf: 1.9; Beacon interf: -1.3

Results for O=[N+]([O-])c1ccc(/C=N/Nc2nc(-c3ccccc3)c3cc(Br)ccc3n2)o1 ?
DNMT1 block: 50.7*; STEP block: 15.5; SUMO1-SIM PPI: -13.4; Scp1 inh: 101.4*; LMPTP block: 60.1*; Scp-1 conf: 76.4*; MG interference: -5.2; Scp1 DSF: 4.5; DNMT1 inh conf: 6.1; Beacon interf: 1.0
